Data published in ChEMBL document CHEMBL1146456, “Africane-type sesquiterpenoids from the Argentine liverwort Porella swartziana and their antibacterial activity” (J Nat Prod, 2004).
Calls of active or inactive are those of the source. The calls are words filed in the database; no cut-off is given here.

Assays:
Staphylococcus aureus [1] = assay: Antibacterial activity against Staphylococcus aureus ATCC 6538 P at below 625 ug/mL after 24 hrs by broth microdilution method; format: functional, organism-based
Method in brief: (§1)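 Broth microdilution in LAPTg medium (pH 6.8). Inoculum set to 0.5 McFarland (10⁸ CFU/mL), then diluted to 10⁵ CFU/mL and confirmed by plate counts. Added to 0.1 mL broth containing compound over 5000 to 156.2 µg/mL, with DMSO as solvent. Incubated 24 h at 37 °C. MIC taken as the lowest concentration with no visible growth.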

Staphylococcus aureus [2] = assay: Antibacterial activity against Staphylococcus aureus F7 at below 625 ug/mL after 24 hrs by broth microdilution method; format: functional, organism-based; method in brief: as §1

SMILES	Activity (Staphylococcus aureus [1])	Activity (Staphylococcus aureus [2])
COC(=O)CC1=C(C(C)=O)CC(C)(C)C[C@H]2C[C@@]12C	inactive	inactive
C[C@@H]1OC(=O)C2=C1CC(C)(C)C[C@H]1C[C@@]21C	inactive	inactive
CC1(C)C[C@H]2C[C@@]2(C)C2=CC(=O)[C@@]3(C)O[C@@]23C1	inactive	inactive
Cc1oc(=O)cc2c1CC(C)(C)C[C@H]1C[C@@]21C	inactive	inactive
CC1(C)S[C@@H]2[C@H](NC(=O)Cc3ccccc3)C(=O)N2[C@H]1C(=O)O	Active	Active
CC1(C)C[C@H]2C[C@@]2(C)C2=CC(=O)[C@@](C)(O)[C@@H]2C1	inactive	inactive
CC1(C)C=C2C(=CC(=O)[C@@]2(C)O)[C@]2(C)C[C@@H]2C1	inactive	inactive
C[C@H]1C(=O)C=C2[C@H]1CC(C)(C)C[C@H]1C[C@@]21C	inactive	inactive
CC1(C)CC2=C(C(=O)O[C@]2(C)O)[C@]2(C)C[C@@H]2C1	inactive	inactive
